# Results: ChEMBL document CHEMBL1123571, “[(6,7-Dichlorobenzo[b]thien-5-yl)oxy]acetic acids and 1,1-dioxides. 1. A structurally novel class of diuretics with hypotensive activity” (1987)
# Where “and” joins values, the source holds several entries; their conditions need not be identical. Equal values may be shown once.
# Tests used:
# Rattus norvegicus [1] = assay: Hypotensive activity was determined in Spontaneously hypertensive rats (SHR) and peak decrease in systolic blood pressure on third day,2h post administration of 50 mg/kg oral dose was determined; assay type: functional, Artery
# Method in brief: (§1)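 Okamoto-Aoki spontaneously hypertensive rats were dosed orally every day with compound suspended in distilled water with Tween 80. Systolic BP was taken by tail-cuff plethysmography on day 1 (predose, 2 h), day 3 (predose, 2 h) and day 5 (predose, 2 and 4 h). The value is the peak fall at day 3, 2 h postdose, ± SEM. Four rats were used in the screen and 4–8 per dose in dose-response.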
# Mus musculus [2] = assay: Diuretic activity in saline loaded mice, activity is expressed as the sodium present in urine as mean milli equivalent/kg per 5 hr at 64 mg/kg oral dose; assay type: functional
# Method in brief: (§2)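 Male CD-1 mice (18–24 g), 10 per treatment group, housed five per metabolic cage. Compound was given orally in 1% saline at 10 mL/kg, with a vehicle control group. Pooled urine was analysed for sodium by flame photometry. Values are mean mequiv/kg over 0–5 h.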
# Rattus norvegicus [3] = assay: Hypotensive activity was determined in Spontaneously hypertensive rats (SHR) and initial blood pressure was determined at 50 mg/kg oral dose; assay type: functional
# Rattus norvegicus [4] = assay: Hypotensive activity was determined in Spontaneously hypertensive rats (SHR) and initial blood pressure was determined at 30 mg/kg oral dose; assay type: functional
# Mus musculus [5] = assay: Compound was tested for diuretic activity in saline loaded mice, activity is expressed as the sodium present in urine as mean milli equivalent/kg per 5 hr at 16 mg/kg oral dose; assay type: functional; method in brief: as §2
# Mus musculus [6] = assay: Compound was tested for diuretic activity in saline loaded mice, activity is expressed as the sodium present in urine as mean milli equivalent/kg per 5 hr at 128 mg/kg oral dose; assay type: functional; method in brief: as §2
# Mus musculus [7] = assay: Compound was tested for diuretic activity in saline loaded mice, activity is expressed as the sodium present in urine as mean milli equivalent/kg per 5 hr at 32 mg/kg oral dose; assay type: functional; method in brief: as §2
# Rattus norvegicus [8] = organism: Rattus norvegicus; assay: Initial blood pressure before treatment; assay type: functional
# Method in brief: (§3)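 Grollman renal hypertension (one kidney, one wrap) in male Sprague-Dawley rats. Under pentobarbital (50 mg/kg ip) the right kidney was removed and silk sutures were tied around both poles of the left kidney. After 3 weeks, rats with systolic BP >150 mmHg were selected. Oral dosing followed. Systolic BP was measured by tail-cuff plethysmography as day/hour readings, and the change was taken against the initial pressure.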
# Rattus norvegicus [9] = assay: Hypotensive activity was determined in Spontaneously hypertensive rats (SHR) and initial blood pressure was determined at 3 mg/kg oral dose; assay type: functional
# Rattus norvegicus [10] = assay: Hypotensive activity after 10 mg/kg oral dose in rats (Change in blood pressure after treatment (day/hours)); assay type: functional; method in brief: as §3
# Rattus norvegicus [11] = assay: Hypotensive activity was determined in Spontaneously hypertensive rats (SHR) and peak decrease in systolic blood pressure on third day,2h post administration of 3 mg/kg oral dose was determined; assay type: functional, Artery; method in brief: as §1
# Rattus norvegicus [12] = assay: Hypotensive activity was determined in Spontaneously hypertensive rats (SHR) and peak decrease in systolic blood pressure on third day,2h post administration of 30 mg/kg oral dose was determined; assay type: functional, Artery; method in brief: as §1
# Rattus norvegicus [13] = assay: Hypotensive activity was determined in Spontaneously hypertensive rats (SHR) and peak decrease in systolic blood pressure on third day,2h post administration of 1 mg/kg oral dose was determined; assay type: functional, Artery; method in brief: as §1
# Rattus norvegicus [14] = assay: Hypotensive activity was determined in Spontaneously hypertensive rats (SHR) and peak decrease in systolic blood pressure on third day,2h post administration of 10 mg/kg oral dose was determined; assay type: functional, Artery; method in brief: as §1
# Rattus norvegicus [15] = assay: Hypotensive activity was determined in Spontaneously hypertensive rats (SHR) and initial blood pressure was determined at 1 mg/kg oral dose; assay type: functional
# Rattus norvegicus [16] = assay: Hypotensive activity was determined in Spontaneously hypertensive rats (SHR) and initial blood pressure was determined at 10 mg/kg oral dose; assay type: functional
# Rattus norvegicus [17] = assay: Hypotensive activity was determined in Spontaneously hypertensive rats (SHR) and peak decrease in systolic blood pressure on third day,2h post administration of 25 mg/kg oral dose was determined; assay type: functional, Artery; method in brief: as §1
# Rattus norvegicus [18] = assay: Hypotensive activity was determined in Spontaneously hypertensive rats (SHR) and initial blood pressure was determined at 25 mg/kg oral dose; assay type: functional
# Rattus norvegicus [19] = assay: Hypotensive activity after 50 mg/kg oral dose in rats (Change in blood pressure after treatment (day/hours)); assay type: functional; method in brief: as §3
# Rattus norvegicus [20] = organism: Rattus norvegicus; assay: Change in blood pressure (Initial blood pressure- Post drug blood pressure); assay type: functional; method in brief: as §3
Compound,Change in BP (Rattus norvegicus [1]),mequiv of Na+/kg (Mus musculus [2]),Initial blood pressure (Rattus norvegicus [3]),further results
CC(=O)c1cc2cc(OCC(=O)O)c(Cl)c(Cl)c2s1,-28 mmHg,1.16 0-5h,199 mmHg,
CC(O)c1cc2cc(OCC(=O)O)c(Cl)c(Cl)c2s1 (stereo unspecified),-7 mmHg,2.86 0-5h,183 mmHg,
CCCC1=Cc2cc(OCC(=O)O)c(Cl)c(Cl)c2S1(=O)=O,,3.13 0-5h,,Initial blood pressure (Rattus norvegicus [4]): 202 mmHg; mequiv of Na+/kg (Mus musculus [5]): 1.06 0-5h; mequiv of Na+/kg (Mus musculus [6]): 4.99 0-5h; mequiv of Na+/kg (Mus musculus [7]): 1.79 0-5h; Initial blood pressure (Rattus norvegicus [8]): 166 mmHg; Initial blood pressure (Rattus norvegicus [9]): 205 mmHg; Post drug blood pressure (Rattus norvegicus [10]): 135 mmHg and 156 mmHg and 153 mmHg and 167 mmHg; Change in BP (Rattus norvegicus [11]): -52 mmHg; Change in BP (Rattus norvegicus [12]): -64 mmHg
CC(C)C1=Cc2cc(OCC(=O)O)c(Cl)c(Cl)c2S1(=O)=O,-33 mmHg,2.58 0-5h,192 mmHg,mequiv of Na+/kg (Mus musculus [6]): 5.32 0-5h; mequiv of Na+/kg (Mus musculus [7]): 0.88 0-5h
O=C(O)COc1cc2cc(C3CCCC3)sc2c(Cl)c1Cl,-31 mmHg,1.3 0-5h,193 mmHg,
CC(O)C1=Cc2cc(OCC(=O)O)c(Cl)c(Cl)c2S1(=O)=O (stereo unspecified),-9 mmHg,0.43 0-5h,176 mmHg,
CCCCC1=Cc2cc(OCC(=O)O)c(Cl)c(Cl)c2S1(=O)=O,-24 mmHg,2.42 0-5h,185 mmHg,
Cc1cc2cc(OCC(=O)O)c(Cl)c(Cl)c2s1,-51 mmHg,1.16 0-5h,215 mmHg,Change in BP (Rattus norvegicus [13]): -42 mmHg; Change in BP (Rattus norvegicus [14]): -33 mmHg; Initial blood pressure (Rattus norvegicus [15]): 177 mmHg; Initial blood pressure (Rattus norvegicus [9]): 173 mmHg; Change in BP (Rattus norvegicus [11]): -37 mmHg; Initial blood pressure (Rattus norvegicus [16]): 196 mmHg
O=C(O)COc1cc2c(c(Cl)c1Cl)S(=O)(=O)C=C2,-3 mmHg,0.33 0-5h,201 mmHg,
O=C(O)COc1cc2c(c(Cl)c1Cl)S(=O)(=O)C(C1CCCCC1)=C2,-43 mmHg,1.25 0-5h,202 mmHg,Initial blood pressure (Rattus norvegicus [4]): 167 mmHg; Initial blood pressure (Rattus norvegicus [9]): 187 mmHg; Change in BP (Rattus norvegicus [11]): -32 mmHg; Change in BP (Rattus norvegicus [12]): -30 mmHg
CC1=Cc2cc(OCC(=O)O)c(Cl)c(Cl)c2S1(=O)=O,-25 mmHg,4.34 0-5h,180 mmHg,mequiv of Na+/kg (Mus musculus [5]): 1.33 0-5h; mequiv of Na+/kg (Mus musculus [6]): 6.36 0-5h; mequiv of Na+/kg (Mus musculus [7]): 2.11 0-5h
CCC(O)c1cc2cc(OCC(=O)O)c(Cl)c(Cl)c2s1 (stereo unspecified),-22 mmHg,3.89 0-5h,166 mmHg,
O=C(O)COc1cc2cc(C3CCCCC3)sc2c(Cl)c1Cl,2 mmHg,1.6 0-5h,178 mmHg,
CCc1cc2cc(OCC(=O)O)c(Cl)c(Cl)c2s1,,2.07 0-5h,,Change in BP (Rattus norvegicus [17]): -13 mmHg; mequiv of Na+/kg (Mus musculus [5]): 0.74 0-5h; mequiv of Na+/kg (Mus musculus [7]): 1.51 0-5h; Change in BP (Rattus norvegicus [14]): -21 mmHg; Initial blood pressure (Rattus norvegicus [18]): 176 mmHg; Initial blood pressure (Rattus norvegicus [16]): 185 mmHg
CCC(=O)c1cc2cc(OCC(=O)O)c(Cl)c(Cl)c2s1,-1 mmHg,1.18 0-5h,173 mmHg,
CC1=C(C)S(=O)(=O)c2c1cc(OCC(=O)O)c(Cl)c2Cl,-17 mmHg,0.92 0-5h,165 mmHg,
CCC1=Cc2cc(OCC(=O)O)c(Cl)c(Cl)c2S1(=O)=O,-8 mmHg,3.35 0-5h,213 mmHg,mequiv of Na+/kg (Mus musculus [5]): 0.66 0-5h; mequiv of Na+/kg (Mus musculus [6]): 6.51 0-5h; mequiv of Na+/kg (Mus musculus [7]): 1.84 0-5h

Compound,Change in BP (Rattus norvegicus [1]),mequiv of Na+/kg (Mus musculus [2]),Initial blood pressure (Rattus norvegicus [3]),further results
CC(C)c1cc2cc(OCC(=O)O)c(Cl)c(Cl)c2s1,-41 mmHg,2.52 0-5h,179 mmHg,Initial blood pressure (Rattus norvegicus [4]): 195 mmHg; mequiv of Na+/kg (Mus musculus [5]): 1.24 0-5h; mequiv of Na+/kg (Mus musculus [7]): 1.64 0-5h; Change in BP (Rattus norvegicus [14]): -14 mmHg; Change in BP (Rattus norvegicus [12]): -32 mmHg; Initial blood pressure (Rattus norvegicus [16]): 178 mmHg
O=C(O)COc1cc2c(c(Cl)c1Cl)S(=O)(=O)C1=C2CCCC1,-8 mmHg,0 0-5h,179 mmHg,
O=C(O)COc1cc2c(c(Cl)c1Cl)S(=O)(=O)C(C1CCCC1)=C2,-17 mmHg,1.79 0-5h,180 mmHg,
NS(=O)(=O)c1cc2c(cc1Cl)NCNS2(=O)=O [HYDROCHLOROTHIAZIDE],-26 mmHg,,188 mmHg,Post drug blood pressure (Rattus norvegicus [19]): 156 mmHg and 133 mmHg and 148 mmHg and 150 mmHg; Delta blood pressure (Rattus norvegicus [20]): -18 mmHg [middle of 4 runs]; Initial blood pressure (Rattus norvegicus [8]): 168 mmHg
Cc1sc2c(Cl)c(Cl)c(OCC(=O)O)cc2c1C,-37 mmHg,0.13 0-5h,192 mmHg,
CC(C)Cc1cc2cc(OCC(=O)O)c(Cl)c(Cl)c2s1,4 mmHg,1.29 0-5h,176 mmHg,
Cc1csc2c(Cl)c(Cl)c(OCC(=O)O)cc12,-12 mmHg,0.8 0-5h,203 mmHg,
O=C(O)COc1cc2c3c(sc2c(Cl)c1Cl)CCCC3,-12 mmHg,0.45 0-5h,177 mmHg,
O=C(O)COc1cc2ccsc2c(Cl)c1Cl,2 mmHg,1 0-5h,201 mmHg,
O=C(O)COc1ccc(C(=O)c2cccs2)c(Cl)c1Cl [TICRYNAFEN],-14 mmHg,3.31 0-5h,200 mmHg,
C=C(CC)C(=O)c1ccc(OCC(=O)O)c(Cl)c1Cl [ETHACRYNIC ACID],,4.14 0-5h,,
CCCc1cc2cc(OCC(=O)O)c(Cl)c(Cl)c2s1,-1 mmHg,1.74 0-5h,181 mmHg,
O=C(O)COc1cc2cc(CO)sc2c(Cl)c1Cl,-5 mmHg,1.23 0-5h,199 mmHg,
CCCCc1cc2cc(OCC(=O)O)c(Cl)c(Cl)c2s1,-47 mmHg,0.88 0-5h,173 mmHg,Initial blood pressure (Rattus norvegicus [4]): 173 mmHg; Change in BP (Rattus norvegicus [14]): -17 mmHg; Change in BP (Rattus norvegicus [12]): -16 mmHg; Initial blood pressure (Rattus norvegicus [16]): 171 mmHg
CC(C)(O)c1cc2cc(OCC(=O)O)c(Cl)c(Cl)c2s1,-25 mmHg,4.4 0-5h,193 mmHg,mequiv of Na+/kg (Mus musculus [5]): 0.53 0-5h; mequiv of Na+/kg (Mus musculus [6]): 6.24 0-5h; mequiv of Na+/kg (Mus musculus [7]): 2.21 0-5h
CC(C)CC1=Cc2cc(OCC(=O)O)c(Cl)c(Cl)c2S1(=O)=O,-14 mmHg,3.24 0-5h,176 mmHg,
